A short description of data set [1]: Antioxidant activity assessed as trolox equivalents of AAPH radical scavenging activity at 1 to 10 uM preincubated for 15 mins followed by AAPH addition measured every 60 sec for 90 mins by ORAC-FL assay. The class given is functional. The essentials:
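ORAC-FL in 75 mM phosphate buffer pH 7.4. Compound at 1–10 µM with fluorescein (150 nM final), pre-incubated 15 min at 37 °C, then AAPH added (12 mM final). Fluorescence read every minute for 90 min, ex 485/em 535 nm. Curves normalised to the FL+AAPH blank. Trolox standard 1–8 µM. Duplicates, ≥3 independent assays. Results given as µM Trolox equivalent per µM compound.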

The target in data set [2] is T1, Acetylcholinesterase (Homo sapiens, UniProt P22303). Nature of the data set: Inhibition of human erythrocyte AChE induced amyloid beta (1 to 40) aggregation at 25 uM after 24 hrs by ThT-based fluorometric method relative to control. The essentials:
(§1)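 HFIP-pretreated Aβ1-40 (230 µM final) co-incubated 24 h at room temperature with human AChE (2.3 µM; Aβ/AChE 100:1) ± compound in sodium phosphate buffer pH 8.0. Then 5 µM thioflavin T in glycine-NaOH pH 8.5 was added and read at ex 446/em 490 nm. Triplicate. % inhibition calculated from fluorescence with/without inhibitor, each minus its blank (Aβ alone, AChE alone, Aβ+inhibitor).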

The nature of data set [3]: Metal chelating activity assessed as compound-Fe2+ complex formation by measuring shift in maximum absorption wavelength at 37.5 uM after 30 mins by UV-vis spectrophotometric method. The essentials: (§2)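 UV absorption scanned from 200 to 600 nm after 30 min at room temperature in methanol. Compound and each metal salt (CuCl2, ZnCl2, AlCl3, FeSO4) were at 37.5 µM final. Spectra compared with and without metal.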

Data set [4] is described as follows: Metal chelating activity assessed as inhibition of Cu2+ induced amyloid beta (1 to 42) aggregation at 25 uM after 24 hrs by ThT-based fluorometric method relative to control. The essentials:
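Aβ1-42 (25 µM) with Cu2+ (25 µM, one equivalent) in 20 mM HEPES pH 6.6 with NaCl, incubated 24 h at 37 °C ± compound (25 µM). Then 5 µM thioflavin T in glycine-NaOH pH 8.5 was added and read at ex 446/em 490 nm. Triplicate. % inhibition relative to no-compound control.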

Data set [5] concerns the target Acetylcholinesterase (Electrophorus electricus, UniProt O42275). Nature of the data set: Inhibition of electric eel AChE using acetylthiocholine iodide as substrate after 15 mins by Ellman's method.
The subject of data set [6] is Mus musculus. Nature of the data set: Reversal of scopolamine-induced memory impairment in Kunming mouse assessed as step-down latency time at 7.33 mg/kg, po administered 60 mins prior to training trial followed by scopolamine challenge at 30 mins post dose measured 24 hrs after training trial by passive avoidance test. Format: functional. The essentials: (§3)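 Kunming mice, 18–22 g, six weeks old, either sex; 10 per group. Oral dosing 1 h before training (test compound 3.67, 7.33, 22 mg/kg; donepezil 5.0 mg/kg), scopolamine 3 mg/kg i.p. 30 min later. Training: 0.5 mA, 2 s foot shock on stepping off the block. Step-down latency measured 24 h later. Mean ± SEM.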

A short description of data set [7]: Inhibition of rat serum BuChE using butyrylthiocholine iodide as substrate after 15 mins by Ellman's method. The class given is ADME. For orientation: In Ellman's method for cholinesterases, released thiocholine reacts with DTNB.
Data set [8] addresses Acetylcholinesterase (Electrophorus electricus) (UniProt O42275). The data set can be described thus: Mixed type inhibition of electric eel AChE at 10 to 40 nM preincubated for 15 mins followed by varying levels of acetylthiocholine substrate addition by Lineweaver-Burk plot analysis. The essentials:
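Electric eel AChE (10 µL of 0.5 U/mL) in 0.1 M phosphate pH 8.0 with DTNB, pre-incubated 15 min at 37 °C with three inhibitor concentrations. Acetylthiocholine added at 0.1–0.4 mM and hydrolysis read at 412 nm, with an inhibitor-free control. Lineweaver-Burk plots by weighted least squares; slopes replotted against inhibitor concentration.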

Data set [9] can be described thus: Metal chelating activity assessed as compound-Zn2+ complex formation by measuring shift in maximum absorption wavelength at 37.5 uM after 30 mins by UV-vis spectrophotometric method. The essentials: as §2
Data set [10] deals with PC-12. Nature of the data set: Neuroprotective activity against H2O2 induced cell injury in rat PC12 cells assessed as cell viability at 1 uM preincubated for 24 hrs followed by incubation with H2O2 for 2 hrs measured after 24 hrs by MTT assay (reference value: 43.9%). Format: functional. The following applies: read-out: Activity. The essentials:
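PC12 cells in phenol-red-free DMEM with 10% FCS, plated at 10^5 cells/well. Cells preincubated 24 h with compound (1.0 or 10.0 µM; dissolved in 2% DMSO, diluted in PBS), then exposed to H2O2 100 µM for 2 h. Medium replaced; viability assessed 24 h later by MTT (4 h, 37 °C), lysis in DMF/SDS, A590.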

The test system of data set [11] is Mus musculus. The data set can be described thus: Reversal of scopolamine-induced memory impairment in Kunming mouse assessed as step-down latency time at 22 mg/kg, po administered 60 mins prior to training trial followed by scopolamine challenge at 30 mins post dose measured 24 hrs after training trial by passive avoidance test. The class given is functional. The essentials: as §3

Data set [12] in a line: Metal chelating activity assessed as mole fraction of compound required to show 1:1 stoichiometry for Cu2+-compound complex up to 37.5 uM after 30 mins by UV-vis spectrophotometric method. The essentials: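 Molar-ratio titration in methanol: compound fixed at 37.5 µM final with CuCl2 at 3.75-93.75 µM final. Absorbance at 386 nm taken after numerical subtraction of CuCl2 and compound spectra, and plotted against mole fraction of compound. Stoichiometry taken from the intersection of two straight lines.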

Data set [13] addresses T1, Acetylcholinesterase. The data set can be described thus: Inhibition of human erythrocyte AChE induced amyloid beta (1 to 40) aggregation after 24 hrs by ThT-based fluorometric method. The essentials: as §1
The target in data set [14] is Amyloid-beta precursor protein (Homo sapiens) (UniProt P05067). Nature of the data set: Inhibition of amyloid beta (1 to 42) (unknown origin) self aggregation at 50 uM after 24 hrs by ThT-based fluorometric method relative to control. The essentials:
(§4)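 Aβ1-42 (25 µM final) incubated 24 h at 37 °C with or without compound (1-50 µM) in 50 mM phosphate buffer pH 7.4. Thioflavin T (5 µM in glycine-NaOH pH 8.5) then added, fluorescence read at ex 446/em 490 nm. Inhibition = (1-IFi/IFc)×100 after background subtraction. Run in triplicate.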

The nature of data set [15]: Solubility of the compound in DMEM in presence of 10% FBS. The class given is physicochemical.
Data set [16] is described as follows: Solubility of the compound in water. Format: physicochemical. The settings on record: buffer.
The nature of data set [17]: Metal chelating activity assessed as compound-Cu2+ complex formation by measuring red shift at 37.5 uM after 30 mins by UV-vis spectrophotometric method. The essentials:
as §2

Data set [18] deals with Amyloid-beta precursor protein (Homo sapiens) (UniProt P05067). Nature of the data set: Inhibition of amyloid beta (1 to 42) (unknown origin) self aggregation at 12.5 uM after 24 hrs by ThT-based fluorometric method relative to control. The essentials: as §4
Chain of Amyloid-beta precursor protein (Homo sapiens) (P05067 whole entry): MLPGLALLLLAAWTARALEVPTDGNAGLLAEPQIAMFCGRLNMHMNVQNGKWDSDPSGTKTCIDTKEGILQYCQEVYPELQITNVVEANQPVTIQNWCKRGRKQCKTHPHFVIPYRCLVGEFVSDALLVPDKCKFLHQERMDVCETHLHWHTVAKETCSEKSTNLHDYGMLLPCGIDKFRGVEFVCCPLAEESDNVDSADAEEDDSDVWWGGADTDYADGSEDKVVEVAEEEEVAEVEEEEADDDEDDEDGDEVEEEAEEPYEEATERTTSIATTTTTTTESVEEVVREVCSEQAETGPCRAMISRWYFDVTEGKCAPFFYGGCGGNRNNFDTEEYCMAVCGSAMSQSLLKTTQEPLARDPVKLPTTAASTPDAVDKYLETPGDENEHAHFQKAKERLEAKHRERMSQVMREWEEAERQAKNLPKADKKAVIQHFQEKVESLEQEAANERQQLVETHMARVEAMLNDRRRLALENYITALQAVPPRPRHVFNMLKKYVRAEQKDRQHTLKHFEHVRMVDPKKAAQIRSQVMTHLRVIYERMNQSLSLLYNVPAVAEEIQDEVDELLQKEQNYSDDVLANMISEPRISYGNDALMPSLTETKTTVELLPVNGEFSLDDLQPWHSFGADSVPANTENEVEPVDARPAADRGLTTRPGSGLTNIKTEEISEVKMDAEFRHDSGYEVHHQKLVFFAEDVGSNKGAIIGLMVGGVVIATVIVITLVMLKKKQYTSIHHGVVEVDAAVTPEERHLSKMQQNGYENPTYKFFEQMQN

pIC50: −log10 of the molar value. Active and inactive are the calls of the source. The rule behind the calls is not given here. Where only a bound is given, the exact number is not on record here.

T1 sequence (P22303 whole entry): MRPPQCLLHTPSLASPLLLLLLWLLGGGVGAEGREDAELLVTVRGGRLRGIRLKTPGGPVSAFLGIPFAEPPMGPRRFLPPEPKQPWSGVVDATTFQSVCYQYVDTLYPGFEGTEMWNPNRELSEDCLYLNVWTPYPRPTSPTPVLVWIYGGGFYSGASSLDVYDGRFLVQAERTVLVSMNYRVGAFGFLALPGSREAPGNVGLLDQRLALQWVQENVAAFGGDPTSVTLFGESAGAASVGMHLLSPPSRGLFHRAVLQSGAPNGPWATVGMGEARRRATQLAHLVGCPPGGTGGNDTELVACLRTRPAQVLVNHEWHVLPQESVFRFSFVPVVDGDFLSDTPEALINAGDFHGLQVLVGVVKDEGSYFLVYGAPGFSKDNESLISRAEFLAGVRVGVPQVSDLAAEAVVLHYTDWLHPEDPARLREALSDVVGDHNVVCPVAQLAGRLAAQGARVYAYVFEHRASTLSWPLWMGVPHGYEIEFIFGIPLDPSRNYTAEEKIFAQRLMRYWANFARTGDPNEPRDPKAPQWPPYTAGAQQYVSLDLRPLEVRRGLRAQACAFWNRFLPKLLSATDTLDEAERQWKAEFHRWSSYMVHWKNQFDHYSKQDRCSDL
Chain of Acetylcholinesterase (Electrophorus electricus, UniProt O42275) (O42275 whole entry): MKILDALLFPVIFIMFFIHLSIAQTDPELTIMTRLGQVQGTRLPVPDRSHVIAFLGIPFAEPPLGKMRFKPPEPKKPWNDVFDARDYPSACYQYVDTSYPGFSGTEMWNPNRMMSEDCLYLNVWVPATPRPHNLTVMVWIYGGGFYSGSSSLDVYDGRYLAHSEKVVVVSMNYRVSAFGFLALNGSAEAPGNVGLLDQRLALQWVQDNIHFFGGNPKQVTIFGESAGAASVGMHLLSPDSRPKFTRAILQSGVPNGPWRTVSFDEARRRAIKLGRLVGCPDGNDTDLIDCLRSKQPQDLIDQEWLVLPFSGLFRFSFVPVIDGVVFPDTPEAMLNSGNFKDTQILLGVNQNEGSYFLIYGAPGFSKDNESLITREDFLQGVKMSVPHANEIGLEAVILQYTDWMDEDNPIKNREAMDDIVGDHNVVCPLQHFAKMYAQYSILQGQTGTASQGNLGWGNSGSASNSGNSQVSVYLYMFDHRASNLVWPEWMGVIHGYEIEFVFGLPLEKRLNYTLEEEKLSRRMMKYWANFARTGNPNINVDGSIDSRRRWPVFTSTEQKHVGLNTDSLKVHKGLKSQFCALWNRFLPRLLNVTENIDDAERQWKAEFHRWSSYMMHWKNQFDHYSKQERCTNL
Chain of Acetylcholinesterase (Electrophorus electricus) (O42275 24-633 limits assumed): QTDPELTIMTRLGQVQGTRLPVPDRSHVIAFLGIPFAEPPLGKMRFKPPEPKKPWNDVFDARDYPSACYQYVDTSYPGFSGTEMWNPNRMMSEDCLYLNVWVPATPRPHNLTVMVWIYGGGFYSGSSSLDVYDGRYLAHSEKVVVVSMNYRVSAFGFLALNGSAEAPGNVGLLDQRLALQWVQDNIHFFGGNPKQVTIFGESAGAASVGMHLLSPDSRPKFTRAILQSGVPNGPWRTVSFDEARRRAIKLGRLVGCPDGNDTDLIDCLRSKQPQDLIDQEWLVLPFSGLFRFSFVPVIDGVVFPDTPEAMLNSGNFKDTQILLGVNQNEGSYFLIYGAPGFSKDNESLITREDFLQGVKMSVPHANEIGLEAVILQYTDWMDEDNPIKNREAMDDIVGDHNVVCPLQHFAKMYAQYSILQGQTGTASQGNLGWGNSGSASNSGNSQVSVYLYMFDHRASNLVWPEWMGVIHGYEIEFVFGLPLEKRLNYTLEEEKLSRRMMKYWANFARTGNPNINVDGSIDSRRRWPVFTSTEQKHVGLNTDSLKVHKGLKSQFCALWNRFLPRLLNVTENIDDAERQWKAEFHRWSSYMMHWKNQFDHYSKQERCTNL

As for `CCN(CCCCNC(=O)COc1ccc(-c2cc(=O)c3c(O)c(OC)c(OC)cc3o2)cc1)Cc1ccccc1OC`, the Activity in data set [1] is 1.13 equiv; in [12], 0.99 molar ratio. In addition, the inhibition in data set [2] was 32.7%; in data set [4], 43.4%; in data set [13], “Dose-dependent effect”; in data set [14] it was 75.2%; in data set [18], 43.6%. The outcome in data set [3] and in [9] was inactive. Moreover, the figures for the pIC50 in [5] and in data set [7] were 4.80 and < 3.30, respectively. Also, the Time turned out to be 194.3 s in [6] and 176.4 s in data set [11]. The inhibition entry in [8] is “Active”. Besides, the viability at 1 µM in data set [10] stood at 67.6%. Also, the solubility entry in data set [15] and in [16] was “Insoluble” throughout. Further, the result in data set [17] was Active.

For orientation: inhibition means the change of the read-out against control, counted positive when it falls. In general, pIC50 refers to the negative decadic logarithm of the IC50, by convention in mol/L. A high value points to a small IC50.
